Source: ChEMBL document CHEMBL4373670, “Selective in vitro anti-cancer activity of non-alkylating minor groove binders” (Medchemcomm, 2019)
Calls of active or inactive are those of the source. The rule behind the calls is not given here.

What was measured:
[1] = system: HCT-116; assay: Induction of DNA damage in human HCT116 cells assessed as increase in p53 expression at 0.25 uM to 1 uM incubated for 24 hrs by Western blot analysis; format: functional, cell-based
Procedure, shortened: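 HCT116 cells were treated for 24 h and lysed in RIPA buffer. 40 µg lysate was run on 15% SDS-PAGE and transferred to nitrocellulose. Blots were probed for phospho-S139 γH2AX (9F3, 1:1000), p53 (DO-1, 1:1000) and β-actin (C4, 1:40 000), then detected with HRP secondaries and ECL.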

[2] = system: HCT-116; assay: Induction of DNA damage in human HCT116 cells assessed as increase in gammaH2AX phosphorylation at ser139 at 0.25 uM to 1 uM incubated for 24 hrs by Western blot analysis

**Q.** Which results are given for `COc1cccc2c1C(=O)c1c(O)c3c(c(O)c1C2=O)C[C@@](O)(C(=O)CO)C[C@@H]3O[C@H]1C[C@H](N)[C@H](O)[C@H](C)O1`?
**A.** Activity [1]: Active; Activity [2]: Active
